Measurements as given in ChEMBL document CHEMBL1156947, “Halogenated analogs of 1'-acetoxychavicol acetate, Rev-export inhibitor from Alpinia galanga, designed from mechanism of action” (Bioorg Med Chem Lett, 2010).
≈ marks a conversion by molar mass, not a printed value.

What was measured:
[1] = system: Human immunodeficiency virus 1; assay: Inhibition of HIV1 Rev nuclear export in Saccharomyces pombe expressing GST-NLS-GFP-RevNES fused protein assessed as cellular distribution after 3 hrs by fluorescence microscopy
How it was run: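 Fission yeast colony grown 24 h at 37 °C in thiamine-free MM medium to induce the GST-NLS-GFP-RevNES fusion. Cells then exposed to samples in medium with 1% DMSO for 3 h at 37 °C. Fusion-protein distribution checked by fluorescence microscopy to give MIC values.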

[2] = Inhibition of HIV1 HA-tagged Rev nuclear export expressed in human HeLa cells assessed as cellular localization after 12 hrs by FITC-labelled indirect fluorescence microscopy; format: cell-based; conditions: Human immunodeficiency virus 1, HeLa
How it was run: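 HeLa cells (1.0 × 10^5) grown on coverslips in DMEM with 10% FBS, 37 °C, 5% CO2, 24 h. Co-transfected 16 h with plasmids for HA-tagged Rev and Gag (pCRRE/ΔRev). Samples added in medium with 1% DMSO, 12 h at 37 °C. Cells fixed in 4% formaldehyde, methanol-treated, blocked with 10% FBS, then anti-HA and FITC anti-mouse IgG. Rev localization scored by fluorescence microscopy and image analysis.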

[3] = Stability assessed as compound remaining up to 180 mins in presence of in fetal bovine serum; format: ADME; conditions: cattle, 3 h
How it was run: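 Sample (0.2 mM ethanol stock) added to RPMI1640 containing 10% FBS, held at 37 °C for 0, 30, 60 or 180 min. Mixture extracted with EtOAc, residue taken up in acetonitrile. Remaining compound measured by reversed-phase HPLC (C18, acetonitrile–water gradient, UV 220 nm), in triplicate.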

MIC [1]	IC50 [2]	Stability [3]	Compound
2.2 µM (≈ 0.591 µg/mL)	620 nM		C=C[C@H](OC(C)=O)c1ccc(OC(C)=O)c(Cl)c1
> 50 µM		Stable	C=C[C@H](OC(=O)OC(C)(C)C)c1ccc(OC(=O)OC(C)(C)C)cc1
25 µM (≈ 7.36 µg/mL)		Stable	C=C[C@H](OC(=O)OCC)c1ccc(OC(=O)OCC)cc1
25 µM (≈ 6.66 µg/mL)		Stable	C=C[C@H](OC(=O)OC)c1ccc(OC(=O)OC)cc1
19 µM (≈ 4.98 µg/mL)			C=C[C@H](OC(=O)CCC)c1ccc(OC(C)=O)cc1
1.7 µM (≈ 0.532 µg/mL)	490 nM		C=C[C@H](OC(C)=O)c1ccc(OC(C)=O)c(Br)c1
> 50 µM		Stable	C=C[C@H](OC(=O)NCC)c1ccc(OC(=O)NCC)cc1
26 µM (≈ 7.24 µg/mL)			C=C[C@H](OC(=O)OCCC)c1ccc(OC(C)=O)cc1
> 50 µM		Stable	C=C[C@H](OC(=O)NC(C)C)c1ccc(OC(=O)NC(C)C)cc1
> 50 µM			C=C[C@H](OC(=O)OC(C)C)c1ccc(OC(C)=O)cc1
10 µM (≈ 3.22 µg/mL)		Stable	C=C[C@H](OC(=O)OCCC)c1ccc(OC(=O)OCCC)cc1
1.4 µM (≈ 0.378 µg/mL)	130 nM		C=C[C@H](OC(C)=O)c1ccc(OC(C)=O)c(F)c1F
1.7 µM (≈ 0.429 µg/mL)	480 nM		C=C[C@H](OC(C)=O)c1ccc(OC(C)=O)c(F)c1
> 50 µM		Stable	C=C[C@H](OC(=O)NC(C)(C)C)c1ccc(OC(=O)NC(C)(C)C)cc1
19 µM (≈ 4.98 µg/mL)			C=C[C@H](OC(=O)C(C)C)c1ccc(OC(C)=O)cc1
> 50 µM		Stable	C=C[C@H](OC(=O)OC(C)C)c1ccc(OC(=O)OC(C)C)cc1
> 50 µM		Stable	C=C[C@H](OC(=O)NCCC)c1ccc(OC(=O)NCCC)cc1

Compound	MIC [1]	IC50 [2]	Stability [3]
C=C[C@H](OC(=O)NC)c1ccc(OC(=O)NC)cc1	> 50 µM		Stable
C=C[C@H](OC(C)=O)c1ccc(OC(C)=O)cc1 [1'-ACETOXYCHAVICOL ACETATE]	4.3 µM	980 nM	
